From ChEMBL document CHEMBL3758120, “Synthesis and Mechanism Studies of 1,3-Benzoazolyl Substituted Pyrrolo[2,3-b]pyrazine Derivatives as Nonintercalative Topoisomerase II Catalytic Inhibitors” (J Med Chem, 2016) come the findings set out here.

Test [1] deals with T1, DNA topoisomerase 2-alpha (Homo sapiens, UniProt P11388). Briefly: Inhibition of purified human topoisomerase 2-mediated relaxation of supercoiled pBR322 DNA at 50 uM incubated for 30 mins by agarose gel electrophoresis. Put shortly: (§1)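 Reactions contained 0.2 μg supercoiled pBR322 in 50 mM Tris-HCl pH 8.0, 150 mM NaCl, 10 mM MgCl2, 0.5 mM DTT, 30 μg/ml BSA, normally 2 mM ATP (1, 2 or 4 mM in ATP-competition runs). Started with 1 U human Topo II, 30 min at 37 °C, stopped with sarcosyl buffer, run on 1% agarose 1.5 h at 75 V, gel-stained and imaged under UV.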
T1 sequence (P11388 whole entry): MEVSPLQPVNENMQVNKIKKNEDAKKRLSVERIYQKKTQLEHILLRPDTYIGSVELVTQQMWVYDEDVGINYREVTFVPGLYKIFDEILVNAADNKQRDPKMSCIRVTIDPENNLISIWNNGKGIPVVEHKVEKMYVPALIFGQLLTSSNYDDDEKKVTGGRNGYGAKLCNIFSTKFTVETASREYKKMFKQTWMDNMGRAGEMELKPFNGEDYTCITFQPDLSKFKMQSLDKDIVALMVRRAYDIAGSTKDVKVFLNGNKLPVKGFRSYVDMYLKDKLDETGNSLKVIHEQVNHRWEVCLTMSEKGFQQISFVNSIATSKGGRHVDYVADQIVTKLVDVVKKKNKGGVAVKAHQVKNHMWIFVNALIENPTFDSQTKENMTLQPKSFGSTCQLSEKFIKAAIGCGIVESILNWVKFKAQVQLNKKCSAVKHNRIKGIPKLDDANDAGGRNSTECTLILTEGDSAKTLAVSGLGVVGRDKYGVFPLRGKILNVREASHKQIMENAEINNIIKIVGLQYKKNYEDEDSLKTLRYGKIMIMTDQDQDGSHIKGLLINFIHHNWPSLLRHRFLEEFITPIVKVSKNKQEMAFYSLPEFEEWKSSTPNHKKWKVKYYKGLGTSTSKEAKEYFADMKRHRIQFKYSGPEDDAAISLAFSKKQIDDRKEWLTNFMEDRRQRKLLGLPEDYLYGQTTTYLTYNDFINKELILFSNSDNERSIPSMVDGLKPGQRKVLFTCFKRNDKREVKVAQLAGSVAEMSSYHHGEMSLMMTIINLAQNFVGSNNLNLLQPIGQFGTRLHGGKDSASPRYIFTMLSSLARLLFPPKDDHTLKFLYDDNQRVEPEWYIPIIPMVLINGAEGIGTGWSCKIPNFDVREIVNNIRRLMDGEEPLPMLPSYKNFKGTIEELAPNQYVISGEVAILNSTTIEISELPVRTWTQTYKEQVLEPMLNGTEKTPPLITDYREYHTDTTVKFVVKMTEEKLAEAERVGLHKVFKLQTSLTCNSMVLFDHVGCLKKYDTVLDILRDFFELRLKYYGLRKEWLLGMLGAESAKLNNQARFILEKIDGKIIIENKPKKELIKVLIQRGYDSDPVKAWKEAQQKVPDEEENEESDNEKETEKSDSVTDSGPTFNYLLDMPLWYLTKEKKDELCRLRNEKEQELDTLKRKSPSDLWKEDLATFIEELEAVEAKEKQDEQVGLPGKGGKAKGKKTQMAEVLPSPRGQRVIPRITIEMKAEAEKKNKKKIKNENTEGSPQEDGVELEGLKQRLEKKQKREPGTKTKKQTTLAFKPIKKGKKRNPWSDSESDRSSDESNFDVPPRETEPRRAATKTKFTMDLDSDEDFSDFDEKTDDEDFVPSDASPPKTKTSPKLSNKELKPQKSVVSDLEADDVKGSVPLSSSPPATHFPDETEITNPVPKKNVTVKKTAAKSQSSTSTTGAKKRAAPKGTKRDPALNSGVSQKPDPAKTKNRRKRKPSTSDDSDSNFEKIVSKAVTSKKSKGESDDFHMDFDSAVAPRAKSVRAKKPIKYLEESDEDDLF

In test [2] the target is T2, DNA topoisomerase 1 (Homo sapiens) (UniProt P11387).
T2 sequence (whole entry): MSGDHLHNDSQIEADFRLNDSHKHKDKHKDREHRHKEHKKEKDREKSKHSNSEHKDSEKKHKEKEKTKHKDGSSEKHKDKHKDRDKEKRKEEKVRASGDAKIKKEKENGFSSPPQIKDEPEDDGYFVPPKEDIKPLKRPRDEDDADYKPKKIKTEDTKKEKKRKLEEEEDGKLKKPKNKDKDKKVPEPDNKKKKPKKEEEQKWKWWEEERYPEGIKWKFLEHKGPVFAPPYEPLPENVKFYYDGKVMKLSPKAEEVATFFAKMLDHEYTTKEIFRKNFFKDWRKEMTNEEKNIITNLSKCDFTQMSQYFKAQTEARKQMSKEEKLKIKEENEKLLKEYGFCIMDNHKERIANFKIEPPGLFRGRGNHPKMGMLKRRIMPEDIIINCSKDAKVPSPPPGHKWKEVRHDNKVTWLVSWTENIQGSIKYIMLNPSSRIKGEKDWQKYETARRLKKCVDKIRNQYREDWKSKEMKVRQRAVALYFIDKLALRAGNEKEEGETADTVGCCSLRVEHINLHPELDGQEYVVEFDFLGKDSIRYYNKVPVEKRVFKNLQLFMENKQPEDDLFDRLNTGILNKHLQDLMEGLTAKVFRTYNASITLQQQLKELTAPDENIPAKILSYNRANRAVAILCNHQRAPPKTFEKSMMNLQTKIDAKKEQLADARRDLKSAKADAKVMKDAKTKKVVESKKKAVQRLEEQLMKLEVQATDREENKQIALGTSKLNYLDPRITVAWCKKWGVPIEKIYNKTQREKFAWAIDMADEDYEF
Briefly: Inhibition of recombinant human topoisomerase 1-mediated relaxation of supercoiled pBR322 DNA at 50 uM incubated for 30 mins by agarose gel electrophoresis. The essentials: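 Supercoiled pBR322 relaxed by Topo I with compound, incubated 30 min at 37 °C, stopped with 1% SDS dye, run on 1% agarose 1 h at 90 V in TAE, stained and imaged under UV; camptothecin as reference.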

The next test has as its system HeLa. Briefly: Antiproliferative activity against human HeLa cells after 48 hrs by MTT assay. The class given is functional, cell-based. Put shortly:
(§2)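 Cells seeded at 5000 per well and left overnight, then exposed to increasing concentrations (0-50 μM) for 48 h. […] HL-60/MX2 is a mitoxantrone-selected HL-60 derivative with reduced Topo IIα/β.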
For orientation: Formazan colour is commonly taken as a measure of viable cells.

Test [3] can be described thus: Antiproliferative activity against human MDA-MB-201 cells after 48 hrs by MTT assay. Format: functional, cell-based. The essentials: as §2
For the next test, the system named is A549. Briefly: Antiproliferative activity against human A549 cells after 48 hrs by MTT assay. Format: functional, cell-based. The note with it: A549, 48 h. Put shortly:
as §2

The test system of a further test is K562. Briefly: Antiproliferative activity against human K562 cells after 48 hrs by MTT assay. The note with it: K562, 48 h. Format: functional, cell-based. The essentials: as §2
A further test relates to Raji. Briefly: Antiproliferative activity against human Raji cells after 48 hrs by MTT assay. Format: functional, cell-based. Put shortly:
as §2

A short description of test [4]: Antiproliferative activity against human HL60 cells after 48 hrs by MTT assay. Format: functional, cell-based. Conditions: HL-60, 48 h. Put shortly:
as §2

The nature of test [5]: Antiproliferative activity against human HL60/MX2 cells after 48 hrs by MTT assay. Format: functional, cell-based. Conditions: HL60/MX2, 48 h. The essentials: as §2
The next test concerns HL-60. Briefly: Resistance index, ratio of IC50 for human HL60/MX2 cells to IC50 for HL60 cells. The class given is functional. Put shortly:
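Resistance index calculated as MTT-derived IC50 (48 h exposure, 0-50 μM, A570 readout) in HL-60/MX2 divided by IC50 in parental HL-60.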

Another test concerns HEK293. The experiment in a line: Cytotoxicity against HEK293 cells after 48 hrs by MTT assay. Format: cell-based. The note with it: Homo sapiens, HEK293, 48 h.
Test [6] has as its target T1, DNA topoisomerase 2-alpha. The experiment in a line: Inhibition of purified human topoisomerase 2-mediated relaxation of supercoiled pBR322 DNA at 20 uM incubated for 30 mins by agarose gel electrophoresis. Put shortly:
as §1

The structures appear in SMILES notation. Activity calls are given as the source filed them. The rule behind the calls is not given here.

Regarding `CN1CCN(CCCn2c(N)c(-c3nc4ccccc4[nH]3)c3nc(C#N)c(C#N)nc32)CC1`, the inhibition entry in test [1] and in [2] was “inactive” each time. Also, the IC50 (in general, the concentration that inhibits the measured activity by half) with HeLa was 15.6 µM; in test [3], 4.52 µM; in the test with A549, 5.75 µM; in the test with K562 it was 1.26 µM; with Raji it was 2.62 µM; in test [4], 0.75 µM. Also, the 50% inhibitory concentration (IC50) in test [5] was 3.32 µM; with HEK293, 6.26 µM. Further, the “Ratio IC50” value with HL-60 was determined as 4.4.

As for `CN(C)CCCn1c(N)c(-c2nc3ccccc3n2C)c2nc(C#N)c(C#N)nc21`, in test [6], the inhibition result was “Active”. For the same molecule, the IC50 was found to be 4.32 µM in the test on HeLa; 3.67 µM in test [3]; 11.7 µM in the test with A549; 3.56 µM in the test on K562; 0.94 µM with Raji; 2.12 µM in test [4]. Further, the IC50 in test [5] worked out at 11.3 µM; in the test with HEK293, 8.41 µM. Also, the “Ratio IC50” value with HL-60 stood at 5.3.

Regarding `CCN(CC)CCCCn1c(N)c(-c2nc3ccccc3n2C)c2nc(C#N)c(C#N)nc21`, in [6], the inhibition entry was “Active”. Moreover, the IC50 in the test with HeLa was determined as 1.61 µM; in [3] it was 2.89 µM; in the test on A549, 1.72 µM; in the test on K562 it was 1.01 µM; in the test with Raji, 0.92 µM; in test [4], 0.7 µM. Besides, the IC50 in test [5] is 1.73 µM; in the test on HEK293, 3.16 µM. Besides, in the test with HL-60, the “Ratio IC50” value turned out to be 2.5.

For `CN1CCN(CCn2c(N)c(-c3nc4ccccc4[nH]3)c3nc(C#N)c(C#N)nc32)CC1`, the inhibition result in [2] is “inactive”. The half-maximal inhibitory concentration (IC50) is above 50 µM in the test on HeLa; 9.11 µM in test [3]; 40.5 µM in the test on A549; 6.55 µM in the test with K562; above 50 µM with Raji; 4.3 µM in test [4]. The values for the IC50 (in test [5]; in the test on HEK293) were 6.49 µM and 10.9 µM, respectively. In the test on HL-60, the “Ratio IC50” value is recorded as 1.5.

With `CCN(CC)CCCCn1c(-c2c(N)n(C)c3nc(C#N)c(C#N)nc23)nc2ccccc21`, the inhibition entry in test [6] is “Active”. In addition, the IC50 in the test on HeLa was 11.8 µM; in test [3] it was 6.95 µM; with A549, 13.1 µM; in the test with K562, 3.18 µM; with Raji, 0.6 µM; in test [4] it was 2.86 µM. In addition, the concentration for half-maximal inhibition (IC50) in test [5] was 3.92 µM; in the test with HEK293 it was 8.82 µM. For the same molecule, in the test with HL-60, the “Ratio IC50” value is given as 1.3.

In the case of `Cn1c(N)c(-c2nc3ccccc3[nH]2)c2nc(C#N)c(C#N)nc21`, the inhibition entry in [1] and in test [2] was “inactive” in each case. Also, the IC50 (in the test with HeLa; in test [3]; in the test with A549; with K562; in the test on Raji; in test [4]) was above 50 µM each time. The IC50 (in test [5]; with HEK293) was above 50 µM each time.

Regarding `COc1ccc(CCn2c(N)c(-c3nc4ccccc4[nH]3)c3nc(C#N)c(C#N)nc32)cc1`, the inhibition result in test [1] and in test [2] was “inactive” in each case. The half-maximal inhibitory concentration (IC50) in the test with HeLa is above 50 µM; in test [3], above 50 µM; in the test on A549 it was above 50 µM; in the test on K562, above 50 µM; in the test with Raji it was 2.78 µM; in [4] it was above 50 µM. Also, the IC50 (in test [5]; with HEK293) was above 50 µM throughout.

As to `N#Cc1nc2c(-c3nc4ccccc4[nH]3)c(N)n(CCN3CCOCC3)c2nc1C#N`, the inhibition entry in test [1] and in test [2] was “inactive” in each case. In addition, the 50% inhibitory concentration (IC50) is above 50 µM in the test with HeLa; above 50 µM in test [3]; above 50 µM in the test with A549; above 50 µM in the test with K562; 2.88 µM with Raji; 9.04 µM in test [4]. Also, the IC50 in test [5] is above 50 µM; in the test with HEK293, 22.3 µM.

Take `N#Cc1nc2c(-c3nc4ccccc4[nH]3)c(N)n(CCCN3CCCCC3)c2nc1C#N`: the inhibition entry in test [1] and in test [2] was “inactive” throughout. The IC50 with HeLa was found to be 6.68 µM; in test [3] it was 6.23 µM; in the test with A549, 6.11 µM; with K562 it was 3.46 µM; with Raji, 3.38 µM; in test [4], 1.68 µM. The results for the IC50 (in test [5]; with HEK293) were 1.01 µM and 6.72 µM, respectively. Further, in the test with HL-60, the “Ratio IC50” value was determined as 0.6.

With `CN(C)CCn1c(N)c(-c2nc3ccccc3[nH]2)c2nc(C#N)c(C#N)nc21`, the inhibition result in test [1] and in [2] was “inactive” in each case. For the same molecule, the IC50 is 8.88 µM with HeLa; 43.5 µM in test [3]; above 50 µM in the test on A549; 6.34 µM with K562; 8.32 µM in the test on Raji; 2.22 µM in test [4]. Further, the IC50 turned out to be 3.78 µM in test [5] and 9.73 µM with HEK293. Further, the “Ratio IC50” value in the test with HL-60 worked out at 1.7.

Consider `CCCCn1c(N)c(-c2nc3ccccc3[nH]2)c2nc(C#N)c(C#N)nc21`, for which the inhibition entry in test [1] and in test [2] was “inactive” in each case. The IC50 (in the test with HeLa; in [3]; in the test on A549; in the test with K562; in the test on Raji; in test [4]) was above 50 µM in each case. The IC50 (in [5]; with HEK293) was above 50 µM each time.

In the case of `CCN(CC)CCn1c(N)c(-c2nc3ccccc3[nH]2)c2nc(C#N)c(C#N)nc21`, the inhibition result in [1] and in test [2] was “inactive” throughout. Also, the 50% inhibitory concentration (IC50) with HeLa was 11.6 µM; in [3], 25.4 µM; in the test with A549, above 50 µM; in the test on K562, 2.49 µM; in the test with Raji, 8.95 µM; in test [4] it was 1.88 µM. Moreover, the 50% inhibitory concentration (IC50) stood at 7.15 µM in test [5] and 12.2 µM in the test on HEK293. For the same molecule, the “Ratio IC50” value with HL-60 is 3.8.

For `N#Cc1nc2c(-c3nc4ccccc4[nH]3)c(N)n(CCO)c2nc1C#N`, the inhibition result in test [1] and in test [2] was “inactive” in each case. In addition, the IC50 is above 50 µM in the test with HeLa; above 50 µM in test [3]; above 50 µM with A549; above 50 µM with K562; 5.52 µM with Raji; above 50 µM in test [4]. Further, the concentration for half-maximal inhibition (IC50) (in test [5]; in the test with HEK293) was above 50 µM each time.

As to `CN(C)CCn1c(N)c(-c2nc3ccccc3s2)c2nc(C#N)c(C#N)nc21`, the inhibition entry in [1] and in [2] was “inactive” each time. For the same molecule, the IC50 with HeLa was above 50 µM; in [3], above 50 µM; in the test on A549, above 50 µM; with K562 it was 8 µM; with Raji, 1.96 µM; in [4] it was 1.67 µM. Also, the IC50 in test [5] is above 50 µM; with HEK293, 11.8 µM.

On to `N#Cc1nc2c(-c3nc4ccccc4[nH]3)c(N)n(CCCN3CCOCC3)c2nc1C#N`, for which the inhibition entry in [1] and in test [2] was “inactive” throughout. Moreover, the half-inhibitory concentration (IC50) with HeLa is above 50 µM; in test [3] it was above 50 µM; with A549, above 50 µM; in the test with K562, 7.72 µM; in the test with Raji, 14.4 µM; in test [4] it was above 50 µM. Moreover, the values for the IC50 (in test [5]; with HEK293) were 5.57 µM and above 50 µM, respectively.
